Screens (PubChem BioAssay)
Shown are actives, neighbours in structure and some others; about 1.7% of the full set was active somewhere.
CAL PDZ FP-1: human CAL PDZ-peptide interaction inhibition. AID 504414. Q9HD26. 330,000 tested, 0.02% active. inhibition, % at 20 µM. purified CAL PDZ, TMR-peptide fluorescence polarization, 1 h;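 active means highest replicate inhibition of at least 40%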;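 further: plate controls were DMSO neutral control wells for no effect and unlabeled competitor peptide control wells for full effect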
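material = purified tagged CAL PDZ domain construct (CerCALP) | buffer or medium = sodium phosphate/NaCl buffer pH 7.4 with TCEP, IgG, Thesit | reagent = TMR-labelled reporter peptide T*-PRC34 bound in PDZ groove | incubation = 1 h room-temperature incubation prior to read | measured by = fluorescence polarization (mP) | evaluation = percent inhibition from loss of millipolarization | control set = unlabelled peptide and DMSO controls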
ARNT-TACC3 inh: ARNT/TACC3 interaction disruption | Q9Y6A5 | AlphaScreen His-ARNT PAS-B/GST-TACC3 binding, luminescence; TACC3 fragment carries E629A point mutation | inhibition, % at 9.99 µM | 390,000 tested, 0.66% active | AID 623870;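 active means mean inhibition of replicates at least 50% and at least half of replicates each reaching 50%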;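 further: 0% = complete ARNT plus TACC3 wells and 100% = ARNT alone without TACC3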
Rce1 inh: yeast Ras-converting enzyme inhibition; calls only; yeast membranes, quenched prenylated peptide cleavage fluorescence; 290,000 tested, 0.27% active;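 active means fall in fluorescence gain of 50% or more versus controls, with final raw signal at or below 3038400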;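 further: plate controls were neutral control wells for no effect and wells lacking membranes for full effect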
Target sequence (Q03530 whole entry, looked up): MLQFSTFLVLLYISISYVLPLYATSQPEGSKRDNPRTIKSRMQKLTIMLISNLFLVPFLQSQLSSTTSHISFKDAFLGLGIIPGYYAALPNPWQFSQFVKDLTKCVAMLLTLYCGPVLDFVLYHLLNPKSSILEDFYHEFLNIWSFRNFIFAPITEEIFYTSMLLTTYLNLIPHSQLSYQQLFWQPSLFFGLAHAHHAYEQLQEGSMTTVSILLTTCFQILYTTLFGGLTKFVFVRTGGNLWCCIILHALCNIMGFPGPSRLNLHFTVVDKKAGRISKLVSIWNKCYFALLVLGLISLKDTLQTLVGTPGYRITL
CAL PDZ FP-2: CAL PDZ (human) peptide binding inhibition; Q9HD26; purified CAL PDZ, TMR-peptide fluorescence polarization, 1 h; inhibition, % at 24.9 µM; 300,000 tested, 0.92% active; AID 602252;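 active means mean inhibition of at least 30% with at least half of replicates also reaching 30%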;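 further: 0% = DMSO neutral control and 100% = excess unlabeled competitor peptide PRC23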
AI-2 QS modul: modulators of Vibrio harveyi AI-2 quorum sensing system | Vibrio harveyi JMH597 AI-2 luminescence/OD600 ratio, 9 h; active compounds read low; strain lacks LuxN and CqsS sensors; 0 = neutral-control median | activity change, % at 7.5 µM | 300,000 tested, 0.4% active; in the data active means activity change below about -75%, passing the limit was not always enough;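 further: luminescence divided by OD600 gain over 9 h not by final OD600 alone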
Numbers without * were called inactive; i = inactive; ? = inconclusive; . = no result given; + = active, no number.

SMILES	CAL PDZ FP-1	ARNT-TACC3 inh	Rce1 inh	CAL PDZ FP-2	AI-2 QS modul
O=C(Nc1ccc(Oc2ccc(Cl)cc2)c(Cl)c1)c1cc(I)cc(I)c1O	0	-4	i	0	21
O=C(C1CCCCC1)N1[C@H](CO)[C@H]2c3ccccc3NC[C@H]21	.	-1	.	.	.
c1ccc(CSc2nnc(-c3c[nH]c4ccccc34)o2)cc1	-2	-4	i	0	-82*
CCOCCOc1cc(NCc2ccccc2)c2ncn(C(C)C)c2c1	-2	19*	.	-2	.
c1cnc(N2CCN(c3nc4ccccc4n4cnnc34)CC2)nc1	-2	49*	i	.	9
O=C(O)c1cc(O)c2c(c1)[C@H]([C@H]1c3cc(C(=O)O)cc(O)c3C(=O)c3c(O[C@@H]4O[C@H](CO)[C@@H](O)[C@H](O)[C@H]4O)cccc31)c1cccc(OC3O[C@H](CO)[C@@H](O)[C@H](O)[C@H]3O)c1C2=O (some centres undefined)	23	8	i	1	19
C[C@@H]1CN([C@H](C)CO)C(=O)c2cc(NC(=O)C3CC3)ccc2O[C@H]1CN(C)Cc1ccc(Cl)c(Cl)c1	.	-2	.	.	.
C=CCSc1ncnc2c1oc1nc3c(cc12)COC(C)(C)C3	-1	-5	i	84*	4
CCOC(=O)c1c(NC(=O)COC(=O)CNC(=O)c2ccco2)sc(C)c1C	-3	5	i	-7	14
O=C(c1cccs1)N1CCCC(c2nc3c(nnn3Cc3c(Cl)cccc3Cl)c(=O)[nH]2)C1 (centres undefined)	-4	17	i	-4	21
CC(=O)NCC(=O)OCc1ccc([N+](=O)[O-])cc1	1	-8	i	-3	12
CN(C(=O)COC(=O)c1ccc(Cl)cc1N)C1CCCCC1	0	2	i	34*	21
Cc1cccc(C)c1NC(=O)Cn1nnnc1N	8	-1	i	66*	0
O=C1NC(=S)NC1=Cc1ccco1	1	60*	.	.	.
COc1ccc(NS(=O)(=O)c2ccc(N3C(=O)CCC3=O)cc2)cc1	0	-8	i	0	14
CCOC(=O)C1CCN(C(=O)C(=O)c2cn(CC(=O)N3CCCCCC3)c3ccccc23)CC1	-3	-9	i	-3	32
COc1cc2c(cc1OC)CN(C(=S)Nc1ccccc1Cl)CC2	.	8	i	68*	16
N#CCCN(Cc1cccnc1)C(=S)NC(=O)c1ccccc1	-1	-2	.	89*	.
COc1cc(O)c(C(CCN2CCN(c3ccccc3)CC2)c2cc(OC)c(OC)c(OC)c2)c(OC)c1 (centres undefined)	-7	4	i	1	3
O=C(c1ccc(S(=O)(=O)N2CCCC2)cc1)N1CCCCCC1	-1	-9	i	67*	23
CCCc1sc(N/N=C/c2ccccn2)nc1-c1ccc(F)cc1	1	67*	i	0	33
COc1ccc(NS(=O)(=O)c2cc(NC(=O)Cc3n[nH]c(=O)c4ccccc34)ccc2OC)cc1	-3	-1	.	51*	.
O=C1C2C3C=CC(O3)C2C(=O)N1N=Cc1cccc2ccccc12 (centres undefined)	0	1	.	112*	.
Nc1c(S(=O)(=O)c2ccccc2)cnc2c(-c3ccc(F)cc3)cnn12	0	-12	i	-7	3
CC1=Nc2cc(C(=O)NCc3ccco3)ccc2Sc2ccc(C)cc21	0	-10	i	.	-98*
SMILES	CAL PDZ FP-1	ARNT-TACC3 inh	Rce1 inh	CAL PDZ FP-2	AI-2 QS modul
COc1ccc(Oc2ccc(/C=C/C(=O)c3ccc(O)cc3)cc2[N+](=O)[O-])cc1	0	20	i	61*	-6
CC1CCN(S(=O)(=O)c2ccc(NC(=O)CN3C(=O)NC(C)(c4ccccc4)C3=O)cc2)CC1 (centres undefined)	-2	-3	i	-3	-79*
COc1ccc(CC(=O)NCCC(C)C)cc1S(=O)(=O)N1CCOCC1	-2	-2	i	42*	9
COc1cccc2cc(C(=O)N(Cc3ccccc3)CC3CCCO3)c(=O)oc12 (centres undefined)	-1	-9	i	43*	12
CC1=CN2C(=NC(=O)CC2(C)C(=O)N(CC(=O)NC2CCCC2)Cc2ccccc2)C=C1 (centres undefined)	-3	-3	?	-4	-1
S=C(Nc1ccccc1Cl)NC1CCC(NC(=S)Nc2ccccc2Cl)CC1 (centres undefined)	0	-8	i	31*	12
COc1ccc(CNc2nc3ccccc3n2CCN2CCCCC2)cc1	0	8	i	-3	14
CC(OC(=O)c1ccco1)C(=O)NC1CCCCC1 (centres undefined)	0	-4	.	-4	4
O=C(NNc1nc2ccc(F)cc2s1)c1cccc(F)c1	-1	5	i	4	-119*
Cc1c(Cl)c([N+](=O)[O-])nn1CC(=O)Nc1c(C)n(C)n(-c2ccccc2)c1=O	-1	-3	i	53*	9
c1ccc2nc(SCc3cn4ccccc4n3)cnc2c1	-2	1	i	.	-69
CCc1ccc(NC(=O)c2cnc(N3CCN(c4ccccn4)CC3)c3ccccc23)cc1	-1	2	+	-3	15
COc1ccc(C(=O)/C=C/c2ccc(OC)cc2OC)c(O)c1	0	2	+	-5	-14
Cc1cccc(C(=O)NCC(=O)OCC(=O)NC2CCCCC2)c1	0	-2	.	-2	.
CCCCOC(=O)Nc1nc(C)c(C(=O)OCC)s1	0	-10	+	-1	15
Cc1ccc(C)c(N2CCN(Cc3nnnn3C3CCCCC3)CC2)c1	0	-7	i	3	24
CC(C)NC(=O)N(C)C[C@@H]1OCCCC[C@@H](C)Oc2ccc(NC(=O)Cc3ccccc3)cc2C(=O)N([C@H](C)CO)C[C@@H]1C	.	-11	.	.	.
C[C@@H]1CN([C@@H](C)CO)S(=O)(=O)c2ccc(C3=CCCC3)cc2O[C@H]1CN(C)S(=O)(=O)c1cn(C)cn1	.	-8	.	.	.
Cc1ccc(/C=C2/Sc3ccccc3N(CC(=O)NCC3CCCO3)C2=O)cc1 (centres undefined)	-1	3	i	184*	17
COc1ccc(C(=O)O)cc1S(=O)(=O)N(C)CCc1ccccn1	1	-2	i	-4	-6
COc1cccc2c1OC1(C)CC2NC(=O)N1c1cccc(C(=O)N2CCN(c3ccccn3)CC2)c1 (centres undefined)	-2	9	i	-1	5
O=C(c1ccccn1)N1CC=C(c2ccccc2)CC1	-1	3	.	194*	.
Fc1ccccc1/C=N/Nc1ncnc2nc[nH]c12	-2	12	i	-4	3
CN1CCN(C(=O)c2ccc(-c3cccs3)s2)CC1	0	-3	+	.	12
CCCCC(=O)NC(c1ccccc1Cl)c1ccc2cccnc2c1O (centres undefined)	0	6	i	58*	-27
CCOC(=O)NC(=O)/C(N=Nc1ccc(C(F)(F)F)cc1)=C(\C)O	0	.	i	45*	10
COc1ccc2nc(SCC(=O)NC3CCCc4ccccc43)[nH]c2c1 (centres undefined)	-1	-4	i	-4	3
O=C(Nc1ccc2c(c1)OCO2)c1cc(-c2cccnc2)nc2ccccc12	0	2	i	40*	8
COC(=O)CSc1nc(N)c2c3c(sc2n1)C(c1ccccc1)SC(c1ccccc1)C3 (centres undefined)	0	-32	+	-5	6
Cc1cc(C)c2nc(N(CCCN(C)C)C(=O)c3ccc4c(c3)CCCC4)sc2c1	.	.	+	.	7
